Reference: ChEMBL document CHEMBL1155877, “Design, synthesis, and biological evaluation of 14-substituted aromathecins as topoisomerase I inhibitors” (2008)
The source made the active and inactive calls. The rule behind the calls is not given here.

Assays:
HOP-62 [1] = experiment: Antiproliferative activity against human HOP62 cells; type: functional
Outline: (§1)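 NCI ~60 human tumor cell line screen. After an initial one-dose test, selected compounds run at five concentrations spanning 10^-8 to 10^-4 M. GI50 reported for selected lines from each subpanel.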

OVCAR-3 = experiment: Antiproliferative activity against human OVCAR-3 cells; type: functional; outline: as §1
HCT-116 = experiment: Antiproliferative activity against human HCT116 cells; type: functional; outline: as §1
DU-145 = experiment: Antiproliferative activity against human DU145 cells; type: functional; outline: as §1
SF-539 = experiment: Antiproliferative activity against human SF539 cells; type: functional; outline: as §1
[2] = molecular target: T1, DNA topoisomerase 1 (Homo sapiens) (UniProt P11387); experiment: Inhibition of human recombinant topoisomerase 1 assessed as DNA cleavage relative to 1 uM camptothecin
T1 sequence (whole entry): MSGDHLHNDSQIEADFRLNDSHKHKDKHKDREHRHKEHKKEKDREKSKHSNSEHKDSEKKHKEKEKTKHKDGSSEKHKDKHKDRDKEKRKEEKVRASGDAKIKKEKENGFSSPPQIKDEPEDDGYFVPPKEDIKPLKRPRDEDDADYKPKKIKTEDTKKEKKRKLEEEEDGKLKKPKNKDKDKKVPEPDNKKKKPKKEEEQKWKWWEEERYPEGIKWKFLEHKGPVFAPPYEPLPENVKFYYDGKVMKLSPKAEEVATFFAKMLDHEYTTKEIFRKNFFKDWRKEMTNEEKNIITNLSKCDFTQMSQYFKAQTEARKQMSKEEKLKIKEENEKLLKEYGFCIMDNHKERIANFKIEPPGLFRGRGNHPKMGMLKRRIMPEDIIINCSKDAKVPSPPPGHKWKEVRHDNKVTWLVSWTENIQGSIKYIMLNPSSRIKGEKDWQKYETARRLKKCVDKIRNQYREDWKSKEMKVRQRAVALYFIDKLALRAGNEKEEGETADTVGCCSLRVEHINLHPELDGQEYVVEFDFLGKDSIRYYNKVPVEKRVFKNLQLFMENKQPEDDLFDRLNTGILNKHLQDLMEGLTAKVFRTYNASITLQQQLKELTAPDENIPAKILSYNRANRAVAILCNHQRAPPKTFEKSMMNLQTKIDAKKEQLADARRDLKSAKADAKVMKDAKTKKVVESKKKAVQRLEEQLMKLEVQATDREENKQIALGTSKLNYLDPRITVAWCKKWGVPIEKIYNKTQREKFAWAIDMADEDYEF
Outline: (§2)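 Baculovirus-expressed, purified human recombinant top1. Substrate is the 161 bp PvuII/HindIII fragment of pBluescript SK(-), 3'-end labeled at the HindIII site with [α-32P]-dGTP (about 50 000 dpm/reaction). Incubated with drug at 22 °C for 30 min. Products resolved on denaturing 16% polyacrylamide/7 M urea gels and imaged by phosphorimager. Tested at 0.1, 1, 10 and 100 µM.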

MDA-MB-435 = experiment: Antiproliferative activity against human MDA-MB-435 cells; type: functional; outline: as §1
SN12C = experiment: Antiproliferative activity against human SN12C cells; type: functional; outline: as §1
UACC-62 = experiment: Antiproliferative activity against human UACC62 cells; type: functional; outline: as §1
HOP-62 [3] = experiment: Growth inhibition of human HOP62 cells at 10 uM; type: functional; conditions: pooled result: one value given for 8 cell lines, strains, targets or settings, read-out: GI
[4] = molecular target: T1, DNA topoisomerase 1 (Homo sapiens); experiment: Induction of human recombinant topoisomerase 1-mediated DNA cleavage at 100 uM; outline: as §2

`O=c1c2ccccc2cc2n1Cc1c-2nc2ccccc2c1CN1CC[C@H](O)C1` showed a GI50 (HOP-62 [1]) of 28.6 µM, a GI50 (OVCAR-3) of 5.5 µM and a GI50 (HCT-116) of 9 µM. For the same molecule, the GI50 (DU-145) was 7 µM, the GI50 (SF-539) was 5.4 µM and the inhibition [2] was 75%. The GI50 (MDA-MB-435) was 10.3 µM, the GI50 (SN12C) was 16.9 µM and the GI50 (UACC-62) was 2.7 µM.

For `O=c1c2cccc(CO)c2cc2n1Cc1cc3ccccc3nc1-2`, the inhibition [2] was 20%.

`CN(C)Cc1c2c(nc3ccccc13)-c1cc3ccccc3c(=O)n1C2` was tested, and the GI50 (HOP-62 [1]) was > 100 µM, the GI50 (OVCAR-3) was > 100 µM and the GI50 (DU-145) was > 100 µM. The GI50 (SF-539) was > 100 µM, the inhibition [2] was 75% and the GI50 (MDA-MB-435) was > 100 µM. The GI50 (SN12C) was > 100 µM and the GI50 (UACC-62) was > 100 µM.

Work on `O=c1c2ccccc2cc2n1Cc1c-2nc2ccccc2c1Cn1ccnc1` yielded a GI50 (HOP-62 [1]) of 10 µM, a GI50 (OVCAR-3) of 17 µM and a GI50 (HCT-116) of 13.2 µM. The GI50 (DU-145) was 11.5 µM, the GI50 (SF-539) was 4.7 µM and the inhibition [2] was 75%. The GI50 (MDA-MB-435) was > 100 µM, the GI50 (SN12C) was 21.5 µM and the GI50 (UACC-62) was 3.4 µM.

In the case of `CN1CCN(Cc2c3c(nc4ccccc24)-c2cc4ccccc4c(=O)n2C3)CC1`, the GI50 (HOP-62 [1]) is reported as > 100 µM, the GI50 (HCT-116) is reported as 1.9 µM and the GI50 (DU-145) is reported as 4.9 µM. For the same molecule, the GI50 (SF-539) was 1.8 µM, the inhibition [2] was 75% and the GI50 (MDA-MB-435) was 2.1 µM. For the same molecule, the GI50 (SN12C) was > 100 µM and the GI50 (UACC-62) was > 100 µM.

With `COc1cc2cc3n(c(=O)c2cc1OC)Cc1cc2ccccc2nc1-3` [DIMETHOXYAROMATHECIN] the GI50 (HOP-62 [1]) was > 100 µM, the GI50 (OVCAR-3) was > 100 µM and the GI50 (DU-145) was > 100 µM. The GI50 (SF-539) was > 100 µM, the inhibition [2] was 20% and the GI50 (MDA-MB-435) was > 100 µM. For the same molecule, the GI50 (SN12C) was > 100 µM and the GI50 (UACC-62) was > 100 µM.

With `NCc1c2c(nc3ccccc13)-c1cc3ccccc3c(=O)n1C2` the GI50 (HOP-62 [1]) was 9.8 µM, the GI50 (OVCAR-3) was 2.9 µM and the GI50 (HCT-116) was 1.5 µM. The GI50 (DU-145) was 2.8 µM, the GI50 (SF-539) was 4.9 µM and the inhibition [2] was 50%. For the same molecule, the GI50 (MDA-MB-435) was 9.4 µM, the GI50 (SN12C) was 2.9 µM and the GI50 (UACC-62) was 11.7 µM.

With `O=c1c2ccccc2cc2n1Cc1c-2nc2ccccc2c1CCl` the GI50 (HOP-62 [1]) was 26.5 µM, the GI50 (OVCAR-3) was > 100 µM and the GI50 (HCT-116) was 43.4 µM. The GI50 (DU-145) was > 100 µM, the GI50 (SF-539) was 7.4 µM and the inhibition [2] was 20%. The GI50 (MDA-MB-435) was > 100 µM, the GI50 (SN12C) was > 100 µM and the GI50 (UACC-62) was > 100 µM.

`O=c1c2ccccc2cc2n1Cc1c-2nc2ccccc2c1CNCCCN1CCOCC1` gave an inhibition of growth at 10 µM (HOP-62 [3]) of 25.5%.

In the case of `O=c1c2ccccc2cc2n1Cc1c-2nc2ccccc2c1CNCCCn1ccnc1`, the GI50 (HOP-62 [1]) is reported as 4.7 µM, the GI50 (OVCAR-3) is reported as 4.4 µM and the GI50 (HCT-116) is reported as 3.2 µM. It also gave a GI50 (DU-145) of 3.2 µM, a GI50 (SF-539) of 3.8 µM and an inhibition [2] of 50%. The GI50 (MDA-MB-435) was 7 µM, the GI50 (SN12C) was 3.5 µM and the GI50 (UACC-62) was 6.4 µM.

In the case of `O=c1c2ccccc2cc2n1Cc1c-2nc2ccccc2c1CCCNCCO`, the GI50 (HOP-62 [1]) is reported as 1.2 µM, the Activity [4] is reported as “Active” and the GI50 (OVCAR-3) is reported as 6.3 µM. The GI50 (HCT-116) was 1.6 µM, the GI50 (DU-145) was 13.2 µM and the GI50 (SF-539) was 12.9 µM. The Activity [2] was “Active”, the GI50 (MDA-MB-435) was 1.7 µM and the GI50 (SN12C) was 4.1 µM. The GI50 (UACC-62) was 1.8 µM.

With `O=c1c2ccccc2cc2n1Cc1c-2nc2ccccc2c1CN1CCOCC1` the inhibition of growth at 10 µM (HOP-62 [3]) was 14% and the inhibition [2] was 50%.

In the case of `O=c1c2ccccc2cc2n1Cc1c-2nc2ccccc2c1CCCn1ccnc1`, the GI50 (HOP-62 [1]) is reported as 2 µM, the GI50 (OVCAR-3) is reported as 5 µM and the GI50 (HCT-116) is reported as 1.6 µM. It also gave a GI50 (DU-145) of 3.3 µM, a GI50 (SF-539) of 0.74 µM and an inhibition [2] of 75%. For the same molecule, the GI50 (MDA-MB-435) was 4.2 µM, the GI50 (SN12C) was 4.5 µM and the GI50 (UACC-62) was 1.5 µM.

In the case of `O=c1c2ccccc2cc2n1Cc1cc3ccccc3nc1-2` [ROSETTACIN], the GI50 (DU-145) is reported as > 100 µM, the inhibition [2] is reported as 50% and the GI50 (SN12C) is reported as > 100 µM.

For `COc1cc2c3c(n(C)c(=O)c2cc1OC)-c1cc2c(cc1C3=O)OCO2`, the GI50 (HOP-62 [1]) was 1.3 µM, the GI50 (HCT-116) was 35 µM and the GI50 (DU-145) was 37 µM. It also gave a GI50 (SF-539) of 41 µM, an inhibition [2] of 50% and a GI50 (MDA-MB-435) of 96 µM. It also gave a GI50 (SN12C) of 68 µM and a GI50 (UACC-62) of 4.2 µM.

In the case of `CC[C@@]1(O)C(=O)OCc2c1cc1n(c2=O)Cc2cc3ccccc3nc2-1` [CAMPTOTHECIN], the GI50 (HOP-62 [1]) is reported as 0.01 µM, the GI50 (HCT-116) is reported as 0.03 µM and the GI50 (DU-145) is reported as 0.01 µM. For the same molecule, the GI50 (SF-539) was 0.01 µM, the GI50 (MDA-MB-435) was 0.04 µM and the GI50 (SN12C) was 0.02 µM. The GI50 (UACC-62) was 0.01 µM.

Molecule `CN(C)CCCc1c2c(nc3ccccc13)-c1cc3ccccc3c(=O)n1C2` has an inhibition of growth at 10 µM (HOP-62 [3]) of 21.4% and an inhibition [2] of 75%.

Molecule `O=c1c2ccccc2cc2n1Cc1c-2nc2ccccc2c1CCCN1CCOCC1` has a GI50 (HOP-62 [1]) of 5 µM, a GI50 (OVCAR-3) of 10.6 µM and a GI50 (HCT-116) of 3.9 µM. For the same molecule, the GI50 (DU-145) was 20.3 µM, the GI50 (SF-539) was 3.5 µM and the inhibition [2] was 50%. The GI50 (MDA-MB-435) was > 100 µM, the GI50 (SN12C) was 5.9 µM and the GI50 (UACC-62) was 1.4 µM.

For `NCCCc1c2c(nc3ccccc13)-c1cc3ccccc3c(=O)n1C2`, the inhibition [2] was 20%.

`O=c1c2ccccc2cc2n1Cc1c-2nc2ccccc2c1CNCCO` was tested, and the GI50 (HOP-62 [1]) was 3.5 µM, the GI50 (OVCAR-3) was 6.3 µM and the GI50 (HCT-116) was 3.6 µM. It also gave a GI50 (DU-145) of 2.8 µM, a GI50 (SF-539) of 3.9 µM and an inhibition [2] of 75%. For the same molecule, the GI50 (MDA-MB-435) was > 100 µM, the GI50 (SN12C) was 2.7 µM and the GI50 (UACC-62) was 2.6 µM.

Work on `COc1cc2c3c(n(CCCNCCO)c(=O)c2cc1OC)-c1cc2c(cc1C3=O)OCO2` [LMP-744] yielded a GI50 (HOP-62 [1]) of 0.02 µM, a GI50 (OVCAR-3) of 0.5 µM and a GI50 (HCT-116) of 0.1 µM. The GI50 (DU-145) was > 0.01 µM, the GI50 (SF-539) was 0.04 µM and the Activity [2] was “Active”. The GI50 (MDA-MB-435) was 0.79 µM, the GI50 (SN12C) was > 0.01 µM and the GI50 (UACC-62) was 0.03 µM.
